Series [1] deals with Transmissible gastroenteritis virus. Nature of the series: Antiviral activity against Transmissible gastroenteritis virus TFI infected in swine testicle cells assessed as reduction of N protein mRNA level at 1 uM after 6 hrs post infection by RT-PCR. The format is functional. On the set-up: scale not given: the % may be the effect or the level left. In short, it runs like this: (§1)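 Viral RNA was extracted from lysates of TGEV-infected ST cells for SYBR green real-time RT-PCR, with primers for TGEV N protein or 3CLpro. Cycling was 50°C 2 min and 95°C 10 min, then 40 cycles of 95°C 15 s and 60°C 1 min. Levels were normalized to β-actin by the comparative CT method, with CT measured at least in triplicate.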

The nature of series [2]: Cytotoxicity against swine testicle cells after 18 hrs. The format is cell-based, Sus scrofa. The note with it: pig. The method, boiled down:
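ST cells in MEM with 10% fetal bovine serum were exposed to eight concentrations of compound for 18 h. GI50 was derived from the dose-response curves.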

The subject of series [3] is Transmissible gastroenteritis virus. The series can be described thus: Antiviral activity against Transmissible gastroenteritis virus TFI infected in swine testicle cells assessed as protection against virus-induced cytopathic effect at 5 uM after 24 hrs post infection. The format is functional, organism-based. The method, boiled down:
(§2)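 ST cell monolayers were inoculated with TGEV at MOI 5 and kept at 37°C under 5% CO2. Treatments were 5 µM compound, caspase inhibitor ZVAD-fmk at 100 µM as positive control, or 1% DMSO vehicle. At 18–24 hpi CPE was scored by microscopy as cell rounding, enlargement, syncytia and detachment. Two independent experiments were run.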

Series [4] has the same test system. The series can be described thus: Antiviral activity against Transmissible gastroenteritis virus TFI infected in swine testicle cells assessed as reduction of 3CL protease mRNA level after 6 hrs post infection by RT-PCR. The format is functional, organism-based. The method, boiled down:
as §1

Series [5] is described as follows: Inhibition of Transmissible gastroenteritis virus TFI recombinant GST-tagged 3C-like protease expressed in Escherichia coli BL21 (DE3). In short, it runs like this:
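The TGEV strain TFI 3CLpro was expressed in E. coli BL21(DE3) as a GST fusion, purified on glutathione resin, and had the tag cleaved with PreScission protease. IC50 came from at least eight concentrations.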

Series [6] has as its system Transmissible gastroenteritis virus. Nature of the series: Antiviral activity against Transmissible gastroenteritis virus TFI infected in swine testicle cells assessed as reduction of 3CL protease mRNA level at 10 uM after 6 hrs post infection by RT-PCR. The format is functional. On the set-up: scale not given: the % may be the effect or the level left. The method, boiled down: as §1

Series [7] has the same test system. The series can be described thus: Antiviral activity against Transmissible gastroenteritis virus TFI infected in swine testicle cells assessed as reduction of N protein mRNA level after 6 hrs post infection by RT-PCR. In kind it is functional, organism-based. In short, it runs like this:
as §1

Series [8] has the same test system. The series can be described thus: Antiviral activity against Transmissible gastroenteritis virus TFI infected in swine testicle cells assessed as reduction of 3CL protease mRNA level at 1 uM after 6 hrs post infection by RT-PCR. The format is functional. On the set-up: scale not given: the % may be the effect or the level left. In short, it runs like this:
as §1

For series [9] the test system is unchanged. The series can be described thus: Antiviral activity against Transmissible gastroenteritis virus TFI infected in swine testicle cells assessed as protection against virus-induced caspase 3 activation at 5 uM after 18 hrs post infection. In kind it is functional, organism-based. In short, it runs like this:
(§3)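 TGEV-infected ST cells were treated with compound at 5 µM, and caspase activation was examined at 14 and 18 hpi. Lysates with equal total protein were run on SDS-PAGE and transferred to nitrocellulose. Blots were probed with anti-caspase-3 (β-actin antibody also used) and detected by enhanced chemiluminescence.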

The target in series [10] is Replicase polyprotein 1ab (Severe acute respiratory syndrome-related coronavirus, UniProt P0C6X7). Nature of the series: Inhibition of SARS Coronavirus 3C-like protease expressed in Escherichia coli.
The subject of series [11] is Transmissible gastroenteritis virus. Nature of the series: Antiviral activity against Transmissible gastroenteritis virus TFI infected in swine testicle cells assessed as protection against virus-induced caspase 3 activation at 5 uM after 14 hrs post infection. The format is functional, organism-based. In short, it runs like this:
as §3

Series [12] has the same test system. Nature of the series: Antiviral activity against Transmissible gastroenteritis virus TFI infected in swine testicle cells assessed as reduction of N protein mRNA level at 10 uM after 6 hrs post infection after 6 hrs post infection by RT-PCR. The format is functional. On the set-up: scale not given: the % may be the effect or the level left. The method, boiled down: as §1

For series [13] the test system is unchanged. Nature of the series: Antiviral activity against Transmissible gastroenteritis virus TFI infected in swine testicle cells assessed as protection against virus-induced cytopathic effect at 100 uM after 18 hrs post infection. The format is functional, organism-based. The method, boiled down:
as §2

Series [14] has the same test system. The series can be described thus: Antiviral activity against Transmissible gastroenteritis virus TFI infected in swine testicle cells assessed as reduction of N protein mRNA level at 5 uM after 6 hrs post infection by RT-PCR. The format is functional. On the set-up: scale not given: the % may be the effect or the level left. The method, boiled down: as §1
The test system is the same in series [15]. The series can be described thus: Antiviral activity against Transmissible gastroenteritis virus TFI infected in swine testicle cells assessed as reduction of 3CL protease mRNA level at 5 uM after 6 hrs post infection by RT-PCR. In kind it is functional. On the set-up: scale not given: the % may be the effect or the level left. In short, it runs like this:
as §1

Series [16] shares this test system. Nature of the series: Antiviral activity against Transmissible gastroenteritis virus TFI infected in swine testicle cells assessed as protection against virus-induced cytopathic effect at 100 uM after 24 hrs post infection. The format is functional, organism-based.
Series [17] has the same test system. The series can be described thus: Antiviral activity against Transmissible gastroenteritis virus TFI infected in swine testicle cells assessed as inhibition of S and N protein expression treated 2 hrs before infection measured after 6 hrs post infection by indirect immunofluorescent assay. The format is functional, organism-based. The note with it: Alphacoronavirus 1, TFI. The method, boiled down: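 ST cells, with or without a 2-h compound pretreatment, infected with TGEV at MOI 10. At 6 h they were fixed in 80% acetone and stained with mAbs to S and N protein, then FITC anti-mouse Ig for 60 min at room temperature. Fluorescence was read at ex 485/em 535 nm. Eight concentrations were tested, and EC50 was taken from dose-response curves.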

Series [18] has the same test system. The series can be described thus: Antiviral activity against Transmissible gastroenteritis virus TFI infected in swine testicle cells assessed as protection against virus-induced cytopathic effect at 5 uM after 18 hrs post infection. In kind it is functional, organism-based. In short, it runs like this: as §2
The test system is the same in series [19]. The series can be described thus: Antiviral activity against Transmissible gastroenteritis virus TFI infected in swine testicle cells assessed as reduction of N protein expression after 6 hrs post infection by Western blot analysis. In kind it is functional, organism-based. The method, boiled down:
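TGEV-infected ST cells were treated with compound at 0.3 to 10 µM. Lysates with equal total protein were separated by SDS-PAGE, transferred to nitrocellulose, probed with anti-TGEV N protein antibody, and detected by enhanced chemiluminescence. Three independent experiments were run.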

Structures are written as SMILES. Active and inactive are the calls of the source. No cut-off for these calls is given here. A value given as a limit tells only on which side of the number the result lay.

In the case of `CCC(=C\c1sc2c3ccccc3ccc2[n+]1CC)/C=C1/Sc2cc(C)c(C)cc2N1CC`, the Activity in [1] is 2.6%; in series [4], “Dose-dependent effect”; in [6], 0.3%; in series [7] it was “Dose-dependent effect”; in [8], 1.4%; in series [12] it was 1.1%. Further, the Activity in series [14] was 1.3%; in series [15], 0.5%; in series [19] it was “Dose-dependent effect”. The same molecule came in with a GI50 at 18 h in [2] of 21.3 µM. In addition, the result in series [3], in [9], in series [11], in series [13], in [16] and in [18] was Active. Moreover, the 50% inhibitory concentration (IC50) in [5] amounted to 8 µM; in series [10], 5.4 µM. Moreover, in [17], the EC50 was 2.1 µM.
For `CCC(=C\c1sc2cc(C)c(C)cc2[n+]1CC)/C=C1/Sc2cc(/C=C/c3ccccc3)ccc2N1CC`, the result in series [3], in series [9], in series [11], in [13], in series [16] and in [18] was Active. Besides, the concentration for a half-maximal effect (EC50) in series [17] was 1.8 µM.
In turn, `CCN1/C(=C\C=C\c2sc3ccc(-c4nc5ccccc5s4)cc3[n+]2CC)Sc2ccc(-c3nc4ccccc4s3)cc21` registered a GI50 at 18 h in series [2] of over 50 µM. Also, the half-maximal inhibitory concentration (IC50) is 2.1 µM in [5] and 2.5 µM in series [10]. Besides, the outcome in [9] and in [11] was inactive. For the same molecule, in [17], the concentration for a half-maximal effect (EC50) is over 30 µM.
On to `CCN1/C(=C\C=C\C2=CC(=C/c3sc4ccccc4[n+]3CC)/CC(C)C2)Sc2ccccc21` (configuration not stated), for which the Activity in [1] is 13.7%; in series [4], “Dose-dependent effect”; in series [6] it was 1.4%; in [7], “Dose-dependent effect”; in series [8], 20.8%; in series [12], 1.4%. Further, the Activity in [14] was 2.1%; in [15] it was 2.3%; in [19] it was “Dose-dependent effect”. The same molecule displayed a concentration for 50% growth inhibition (GI50) at 18 h in series [2] of over 50 µM. The result in series [3], in series [9], in series [11], in series [13], in series [16] and in [18] was Active. The half-inhibitory concentration (IC50) in series [5] was 11.9 µM; in [10], 2 µM. Also, the EC50 in [17] worked out at 6.2 µM.
`CCN1/C(=C\C=c2/s/c(=C\c3sc4ccccc4[n+]3CC)n(CC)c2=O)Sc2ccccc21`: the GI50 at 18 h in series [2] is over 50 µM. Further, the IC50 is 2.2 µM in series [5] and 10 µM in [10]. In addition, the result in series [9] and in series [11] was inactive. Also, in series [17], the half-maximal effective concentration (EC50) stood at 17.4 µM.
In [2], `C(/C1=C2Sc3ccccc3N2CC1)=C1\CC[n+]2c1sc1ccccc12` yielded a GI50 at 18 h of over 50 µM. The figures for the 50% inhibitory concentration (IC50) in series [5] and in series [10] were 2.2 µM and 10.5 µM, respectively. For the same molecule, the outcome in [9] and in [11] was inactive. For the same molecule, in series [17], the EC50 was over 30 µM.
On to `CCN1C(c2ccccc2)=C(c2ccccc2)S/C1=C/C=C/c1sc2c3ccccc3ccc2[n+]1CC.[Cl-]`, for which the Activity is 59.6% in [1]; 0.2% in series [6]; 39.9% in series [8]; 0.4% in series [12]; 3% in [14]; 1.2% in series [15]. Further, the Activity result in [19] is “Dose-dependent effect”. Further, the GI50 at 18 h in series [2] is 18.1 µM. In addition, the outcome in [3], in [9], in series [11], in series [13], in [16] and in series [18] was Active. Also, the IC50 was 4.9 µM in series [5] and 3.8 µM in series [10]. In addition, the 50% effective concentration (EC50) in series [17] turned out to be 4.5 µM.
In series [2], `CCC(/C=C1\Sc2cc(/C=C/c3ccccc3)ccc2N1CC)=C\c1sc2cc(C)c(C)cc2[n+]1CC` displayed a concentration for 50% growth inhibition (GI50) at 18 h of over 50 µM. In addition, inhibition in series [10] was half-maximal at 6.6 µM (IC50).
As for `CCN1/C(=C\C(=C/c2sc3ccccc3[n+]2CCCS(=O)(=O)[O-])OC)Sc2ccc(OC)cc21`, the concentration for 50% growth inhibition (GI50) at 18 h in series [2] amounted to 13.1 µM. The result in series [3], in series [9], in [11], in series [13], in series [16] and in series [18] was Active. Moreover, the IC50 in series [5] came out at 3.3 µM; in series [10] it was 7.3 µM. Further, the 50% effective concentration (EC50) in [17] was determined as 3 µM.

For the origin of these results see ChEMBL document CHEMBL1137639, “Novel small-molecule inhibitors of transmissible gastroenteritis virus” (Antimicrob Agents Chemother, 2007).
